This note sets out measurements from ChEMBL document CHEMBL4613215, “Structure-Activity Relationships for a Series of (Bis(4-fluorophenyl)methyl)sulfinyl Alkyl Alicyclic Amines at the Dopamine Transporter: Functionalizing the Terminal Nitrogen Affects Affinity, Selectivity, and Metabolic Stability” (J Med Chem, 2020).

Series [1] has as its target Sodium-dependent dopamine transporter (Rattus norvegicus, UniProt P23977). Briefly: Displacement of [3H]WIN35428 from DAT in Sprague-Dawley rat striatum membranes incubated for 120 mins by microbeta scintillation counting method. It is filed as cell membranes, Membrane. (Loss of bound radioactivity is the signal in a displacement assay; it reports binding, not function.)

In series [2] the target is Sigma non-opioid intracellular receptor 1 (Cavia porcellus, UniProt Q60492). Briefly: Displacement of [3H]-(+)-pentazocine from Sigma1 receptor in guinea pig cortex membranes incubated for 120 mins by microbeta scintillation counting method. It is filed as cell membranes.
The target of series [3] is Voltage-gated inwardly rectifying potassium channel KCNH2 (Homo sapiens, UniProt Q12809). Briefly: Inhibition of human ERG.
For series [4], the target named is T1, Sodium-dependent dopamine transporter (Homo sapiens, UniProt Q01959). Briefly: Displacement of [3H]WIN35428 from DAT (unknown origin) transiently expressed in COS7 cells incubated for > 90 mins by beta scintillation counting method. It is filed as cell-based, COS-7.
Series [5] in a line: Stability in mouse liver microsomes assessed as parent compound remaining at 10 uM after 60 mins in presence of NADPH by LC-MS/MS analysis. The settings on record: read-out: Stability. Format: ADME, Microsome. (Microsomes from liver hold many membrane-bound enzymes, among them those of drug oxidation.)
Series [6] in a line: Effect on locomotor activity in mouse assessed as increase in total ambulations at 1 to 30 mg/kg, ip measured during 30 mins of 2 hrs test by open field test. It is filed as ADME, organism-based. As to conditions: in vivo. The procedure, abridged:
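Mice acclimatized ~2 h, injected i.p. then placed immediately in open-field chambers with infrared beam arrays; beam breaks over 2 h converted to distance; maximum distance per 30 min reported; n=6 per group, each mouse used once; two-way ANOVA (Drug, Dose) with Tukey post-hoc versus vehicle.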

Series [7] is described as follows: Half life in mouse liver microsomes at 10 uM in presence of NADPH by LC-MS/MS analysis. Format: ADME, Microsome.
Series [8] in a line: Half life in human liver microsomes at 10 uM after 60 mins in presence of NADPH by LC-MS/MS analysis. It is filed as ADME, Microsome. The settings on record: microsomes, 1 h, 10 µM.
Series [9] is described as follows: Stability in human liver microsomes assessed as parent compound remaining at 10 uM after 60 mins in presence of NADPH by LC-MS/MS analysis. It is filed as ADME, Microsome. As to conditions: read-out: Stability.
The nature of series [10]: Drug metabolism in mouse liver microsomes assessed as 1-(2-((Bis(4-fluorophenyl)methyl)thio)ethyl)-3,5-cis-dimethylpiperazine metabolite formation by HPLC/MS analysis. It is filed as ADME, Microsome.
The target of series [11] is T1, Sodium-dependent dopamine transporter. As to the kind of experiment: Inhibition of human DAT transiently expressed in COS7 cells assessed as reduction in [3H]-DA uptake measured after 5 mins by beta-scintillation counting method. Format: cell-based, COS-7.

Where only a bound is given, the exact number is not on record here.

T1 sequence (Q01959 whole entry): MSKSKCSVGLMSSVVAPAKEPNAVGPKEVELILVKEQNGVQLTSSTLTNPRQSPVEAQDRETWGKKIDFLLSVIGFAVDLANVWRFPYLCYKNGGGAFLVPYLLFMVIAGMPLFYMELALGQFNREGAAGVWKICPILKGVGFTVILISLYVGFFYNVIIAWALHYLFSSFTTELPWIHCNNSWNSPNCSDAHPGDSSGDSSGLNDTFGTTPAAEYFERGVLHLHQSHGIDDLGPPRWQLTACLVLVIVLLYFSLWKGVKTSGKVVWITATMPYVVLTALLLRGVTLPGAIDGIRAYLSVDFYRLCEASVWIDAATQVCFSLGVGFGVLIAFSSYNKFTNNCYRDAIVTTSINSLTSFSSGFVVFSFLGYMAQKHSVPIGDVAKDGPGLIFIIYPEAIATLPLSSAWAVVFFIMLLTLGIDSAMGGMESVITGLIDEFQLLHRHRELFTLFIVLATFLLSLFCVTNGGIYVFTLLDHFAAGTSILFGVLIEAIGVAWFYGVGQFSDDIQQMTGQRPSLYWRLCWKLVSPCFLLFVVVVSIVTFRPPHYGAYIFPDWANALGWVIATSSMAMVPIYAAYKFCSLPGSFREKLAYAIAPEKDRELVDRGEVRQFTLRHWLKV
Chain of Sodium-dependent dopamine transporter (Rattus norvegicus, UniProt P23977) (P23977 whole entry): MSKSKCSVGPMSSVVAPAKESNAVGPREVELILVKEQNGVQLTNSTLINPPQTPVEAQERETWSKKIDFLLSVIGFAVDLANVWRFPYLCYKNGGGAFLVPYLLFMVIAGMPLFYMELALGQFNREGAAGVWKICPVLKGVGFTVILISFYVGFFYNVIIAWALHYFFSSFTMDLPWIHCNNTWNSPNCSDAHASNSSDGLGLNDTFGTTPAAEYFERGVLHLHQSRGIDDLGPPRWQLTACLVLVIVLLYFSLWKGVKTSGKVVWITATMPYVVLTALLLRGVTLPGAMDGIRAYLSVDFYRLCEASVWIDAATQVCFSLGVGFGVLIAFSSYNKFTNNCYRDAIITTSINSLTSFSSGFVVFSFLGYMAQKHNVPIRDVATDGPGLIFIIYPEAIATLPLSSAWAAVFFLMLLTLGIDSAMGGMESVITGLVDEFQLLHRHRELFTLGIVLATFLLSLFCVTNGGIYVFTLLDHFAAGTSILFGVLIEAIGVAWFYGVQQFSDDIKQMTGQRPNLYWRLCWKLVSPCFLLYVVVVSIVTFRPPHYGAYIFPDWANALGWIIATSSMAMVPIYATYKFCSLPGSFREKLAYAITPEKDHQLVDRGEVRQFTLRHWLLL
Chain of Sigma non-opioid intracellular receptor 1 (Q60492 whole entry): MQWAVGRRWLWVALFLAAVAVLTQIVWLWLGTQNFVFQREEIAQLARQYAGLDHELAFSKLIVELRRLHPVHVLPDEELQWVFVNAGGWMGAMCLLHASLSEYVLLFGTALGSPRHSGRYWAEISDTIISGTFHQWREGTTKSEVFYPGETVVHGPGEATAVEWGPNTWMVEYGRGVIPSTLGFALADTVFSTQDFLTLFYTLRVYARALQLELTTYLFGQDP
Chain of Voltage-gated inwardly rectifying potassium channel KCNH2 (Q12809 whole entry): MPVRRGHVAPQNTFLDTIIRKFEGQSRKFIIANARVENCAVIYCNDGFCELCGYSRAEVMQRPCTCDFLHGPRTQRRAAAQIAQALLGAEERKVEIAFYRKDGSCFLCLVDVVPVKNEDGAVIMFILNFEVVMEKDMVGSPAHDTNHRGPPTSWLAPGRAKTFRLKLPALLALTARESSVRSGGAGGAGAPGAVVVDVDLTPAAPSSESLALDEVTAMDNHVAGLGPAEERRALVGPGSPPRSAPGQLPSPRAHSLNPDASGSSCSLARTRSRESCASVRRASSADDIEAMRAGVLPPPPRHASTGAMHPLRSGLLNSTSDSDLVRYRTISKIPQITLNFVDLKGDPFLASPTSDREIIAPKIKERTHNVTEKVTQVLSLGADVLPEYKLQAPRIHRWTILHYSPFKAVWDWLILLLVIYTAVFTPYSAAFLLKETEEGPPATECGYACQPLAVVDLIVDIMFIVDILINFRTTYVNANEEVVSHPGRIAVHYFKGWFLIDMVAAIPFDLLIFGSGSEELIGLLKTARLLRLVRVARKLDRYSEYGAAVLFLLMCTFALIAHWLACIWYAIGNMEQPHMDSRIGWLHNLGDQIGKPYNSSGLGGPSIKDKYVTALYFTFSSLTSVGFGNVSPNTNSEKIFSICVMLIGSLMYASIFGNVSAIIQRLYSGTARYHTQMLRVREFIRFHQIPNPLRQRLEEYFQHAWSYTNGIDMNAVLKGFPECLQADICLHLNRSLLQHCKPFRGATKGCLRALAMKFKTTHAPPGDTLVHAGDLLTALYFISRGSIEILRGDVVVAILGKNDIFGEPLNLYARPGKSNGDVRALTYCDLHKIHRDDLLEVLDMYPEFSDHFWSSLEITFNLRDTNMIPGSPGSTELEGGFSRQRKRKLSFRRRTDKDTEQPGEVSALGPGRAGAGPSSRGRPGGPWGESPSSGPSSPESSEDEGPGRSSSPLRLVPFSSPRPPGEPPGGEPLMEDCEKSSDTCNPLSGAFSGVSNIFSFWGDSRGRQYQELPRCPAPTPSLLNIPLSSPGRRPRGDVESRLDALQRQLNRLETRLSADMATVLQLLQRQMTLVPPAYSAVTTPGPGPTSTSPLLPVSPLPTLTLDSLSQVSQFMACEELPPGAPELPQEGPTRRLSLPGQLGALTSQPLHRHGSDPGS

As to `CC(O)CN1[C@H](C)CN(CCSC(c2ccc(F)cc2)c2ccc(F)cc2)C[C@@H]1C` (mixture of isomers), the Ki – broadly, a dissociation constant, usually derived from enzyme kinetics or from competition with a known ligand – came out at 23.1 nM in series [1], 5.62 nM in [2], 58.3 nM in series [4] and 100 nM in [11]. For the same compound, the IC50 (as a rule, the midpoint of a concentration-inhibition curve) in series [3] was determined as 635 nM. In addition, the remaining at 1 h, 10 µM in series [5] is less than 10%; in series [9], more than 30%. In [6], the Activity result is reported as “Non-Toxic”. Moreover, the half-life (as a rule, the time in which the quantity being followed falls by half) at 10 µM in series [7] was 20 min. The t1/2 in series [8] is on record as more than 40 min. Besides, in series [10], the Drug metabolism result is “Metabolite_Detected”.
